From ChEMBL document CHEMBL1944633, “A new generation of radiofluorinated pyrimidine-2,4,6-triones as MMP-targeted radiotracers for positron emission tomography” (J Med Chem, 2012)
pIC50: −log10 of the molar value.

Tests used:
[1] = target: 72 kDa type IV collagenase (Homo sapiens, UniProt P08253); experiment: Inhibition of MMP2 using (7-methoxycoumarin-4-yl)acetyl-Pro-Leu-Gly-Leu-(3-(2,4-dinitrophenyl)-L-2,3-diaminopropionyl)Ala-Arg-NH2 as substrate preincubated for 30 mins measured after 10 mins by fluorescence analysis
How it was run: (§1)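 Activated enzyme at 2 nM preincubated with inhibitor (10 pM to 1 mM) for 30 min at 37 °C in 50 mM Tris-HCl pH 7.5, 0.2 M NaCl, 5 mM CaCl2, 20 μM ZnSO4, 0.05% Brij 35. Fluorogenic peptide substrate added (10 μL of 50 μM stock to 90 μL mix).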

[2] = target: Matrix metalloproteinase-9 (Homo sapiens, UniProt P14780); experiment: Inhibition of MMP9 using (7-methoxycoumarin-4-yl)acetyl-Pro-Leu-Gly-Leu-(3-(2,4-dinitrophenyl)-L-2,3-diaminopropionyl)Ala-Arg-NH2 as substrate preincubated for 30 mins measured after 10 mins by fluorescence analysis; how it was run: as §1
Collagenase 3 = Collagenase 3 (Homo sapiens, UniProt P45452); experiment: Inhibition of MMP13 using (7-methoxycoumarin-4-yl)acetyl-Pro-Leu-Gly-Leu-(3-(2,4-dinitrophenyl)-L-2,3-diaminopropionyl)Ala-Arg-NH2 as substrate preincubated for 30 mins measured after 10 mins by fluorescence analysis
How it was run: as §1, with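 “mix). Fluorescence read at ex 330/em 390 nm. Rates taken from initial 10 min; IC50 by nonlinear regression of rate versus concentration.” for “mix).”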

Neutrophil collagenase = Neutrophil collagenase (Homo sapiens, UniProt P22894); experiment: Inhibition of MMP8 using (7-methoxycoumarin-4-yl)acetyl-Pro-Leu-Gly-Leu-(3-(2,4-dinitrophenyl)-L-2,3-diaminopropionyl)Ala-Arg-NH2 as substrate preincubated for 30 mins measured after 10 mins by fluorescence analysis
How it was run: as §1, with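 “mix). Fluorescence read at ex 330/em 390 nm. Rates taken from initial 10 min; IC50 by nonlinear regression of rate versus concentration.” for “mix).”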

Serum = experiment: Stability of the compound in human serum at 5MBq measured up to 120 mins by HPLC analysis; assay type: ADME, cell-free; conditions: 2 h
How it was run: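 PBS-formulated radioligand (20 μL, 5 MBq) added to 200 μL human serum at 37 °C. 20 μL aliquots taken at 10, 20, 30, 60, 90 and 120 min and quenched in methanol/CH2Cl2 (1:1, 100 μL). Samples centrifuged 2 min; organic layer analysed by radio-HPLC (10–90% CH3CN/water, 0.1% TFA gradient).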

Intestine = experiment: Drug uptake in BALB/c mouse intestine at 5 to 8 MBq measured after 60 mins by CT scanning; assay type: ADME, tissue-based; conditions: in vivo, 1 h
How it was run: (§2)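 Balb/c mice (19–27 g) under isoflurane (1.5%/0.3 L/min) on a heating pad, tail-vein catheter. 5–8 MBq radiotracer in 100 μL with 150 μL saline flush, injected iv 30 s after scan start. Dynamic list-mode small-animal PET for 60 min, iterative resolution-recovery reconstruction. CT acquired afterwards (80 μm). CT-guided volumes of interest gave time–activity curves as %ID.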

[3] = Drug uptake in BALB/c mouse urinary bladder at 5 to 8 MBq measured after 60 mins by CT scanning; assay type: ADME, tissue-based; conditions: in vivo, 1 h; how it was run: as §2
[4] = Drug uptake in BALB/c mouse gallbladder at 5 to 8 MBq measured after 60 mins by CT scanning; assay type: ADME, Gall bladder; conditions: in vivo, 1 h; how it was run: as §2
Liver [5] = experiment: Drug uptake in BALB/c mouse liver at 5 to 8 MBq measured after 90 to 120 mins post injection by CT scanning; assay type: ADME; conditions: in vivo
[6] = Octanol-water partition coefficient, log D of the compound at pH 7.4 by gamma counter; assay type: physicochemical
How it was run: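 About 20 kBq radioligand shaken 1 min at room temperature in equal volumes (0.5 mL) of PBS pH 7.4 and 1-octanol. Phases separated by centrifugation (3000 rpm, 2 min). Three 100 μL samples per layer gamma-counted. log D7.4 = log(cpm octanol/cpm PBS). Two independent experiments in triplicate, mean ± standard deviation.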

Brain = experiment: Drug uptake in BALB/c mouse brain at 5 to 8 MBq measured after 60 mins by CT scanning; assay type: ADME, tissue-based; conditions: in vivo, 1 h; how it was run: as §2
Kidney = experiment: Drug uptake in BALB/c mouse kidney at 5 to 8 MBq measured after 60 mins by CT scanning; assay type: ADME; conditions: in vivo, 1 h; how it was run: as §2
Lung = experiment: Drug uptake in BALB/c mouse lung at 5 to 8 MBq measured after 60 mins by CT scanning; assay type: ADME; conditions: in vivo, 1 h; how it was run: as §2
Liver [7] = experiment: Drug uptake in BALB/c mouse liver at 5 to 8 MBq measured after 10 to 15 mins post injection by CT scanning; assay type: ADME; conditions: in vivo
Liver [8] = experiment: Drug uptake in BALB/c mouse liver at 5 to 8 MBq measured after 60 mins by CT scanning; assay type: ADME; conditions: in vivo, 1 h; how it was run: as §2
Heart = experiment: Drug uptake in BALB/c mouse heart at 5 to 8 MBq measured after 60 mins by CT scanning; assay type: ADME, tissue-based; conditions: in vivo, 1 h; how it was run: as §2
[9] = Drug uptake in BALB/c mouse skeleton at 5 to 8 MBq measured after 60 mins by CT scanning; assay type: ADME; conditions: in vivo, 1 h; how it was run: as §2

72 kDa type IV collagenase, sequence (P08253 whole entry): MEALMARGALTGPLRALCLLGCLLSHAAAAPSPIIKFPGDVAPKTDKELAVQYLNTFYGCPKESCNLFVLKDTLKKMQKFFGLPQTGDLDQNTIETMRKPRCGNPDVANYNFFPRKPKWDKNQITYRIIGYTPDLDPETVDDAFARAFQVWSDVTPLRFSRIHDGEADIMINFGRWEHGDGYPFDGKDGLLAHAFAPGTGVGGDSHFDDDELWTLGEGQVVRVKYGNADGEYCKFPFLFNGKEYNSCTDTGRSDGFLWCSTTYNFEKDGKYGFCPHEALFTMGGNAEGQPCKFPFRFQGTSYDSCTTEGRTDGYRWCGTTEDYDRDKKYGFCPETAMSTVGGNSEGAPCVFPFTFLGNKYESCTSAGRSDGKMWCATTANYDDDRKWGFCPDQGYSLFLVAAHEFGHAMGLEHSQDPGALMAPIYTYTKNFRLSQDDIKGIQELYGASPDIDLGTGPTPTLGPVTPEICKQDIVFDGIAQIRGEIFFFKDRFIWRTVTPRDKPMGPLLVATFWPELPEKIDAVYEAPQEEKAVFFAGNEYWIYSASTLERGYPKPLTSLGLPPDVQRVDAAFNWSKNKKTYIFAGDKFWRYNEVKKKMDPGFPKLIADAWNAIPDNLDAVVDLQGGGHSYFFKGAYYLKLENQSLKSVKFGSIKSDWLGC
Matrix metalloproteinase-9, sequence (P14780 whole entry): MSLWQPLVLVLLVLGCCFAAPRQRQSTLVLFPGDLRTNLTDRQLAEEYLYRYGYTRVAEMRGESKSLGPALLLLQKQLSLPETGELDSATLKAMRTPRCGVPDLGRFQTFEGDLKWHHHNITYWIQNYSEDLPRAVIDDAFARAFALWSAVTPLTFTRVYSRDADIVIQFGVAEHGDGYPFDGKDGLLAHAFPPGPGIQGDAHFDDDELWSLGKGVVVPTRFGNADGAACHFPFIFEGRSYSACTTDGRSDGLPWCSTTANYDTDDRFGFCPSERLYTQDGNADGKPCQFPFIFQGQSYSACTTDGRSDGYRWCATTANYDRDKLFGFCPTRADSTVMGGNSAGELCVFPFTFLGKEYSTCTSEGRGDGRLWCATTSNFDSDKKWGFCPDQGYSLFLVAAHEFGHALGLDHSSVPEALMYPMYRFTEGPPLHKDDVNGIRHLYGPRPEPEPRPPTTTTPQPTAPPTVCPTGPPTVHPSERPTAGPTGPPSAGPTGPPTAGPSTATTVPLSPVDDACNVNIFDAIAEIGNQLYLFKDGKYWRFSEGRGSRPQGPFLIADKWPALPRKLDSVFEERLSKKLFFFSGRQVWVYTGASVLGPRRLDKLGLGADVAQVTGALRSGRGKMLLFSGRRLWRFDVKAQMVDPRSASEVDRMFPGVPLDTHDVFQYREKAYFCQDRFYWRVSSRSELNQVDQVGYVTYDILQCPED
Neutrophil collagenase, sequence (P22894 whole entry): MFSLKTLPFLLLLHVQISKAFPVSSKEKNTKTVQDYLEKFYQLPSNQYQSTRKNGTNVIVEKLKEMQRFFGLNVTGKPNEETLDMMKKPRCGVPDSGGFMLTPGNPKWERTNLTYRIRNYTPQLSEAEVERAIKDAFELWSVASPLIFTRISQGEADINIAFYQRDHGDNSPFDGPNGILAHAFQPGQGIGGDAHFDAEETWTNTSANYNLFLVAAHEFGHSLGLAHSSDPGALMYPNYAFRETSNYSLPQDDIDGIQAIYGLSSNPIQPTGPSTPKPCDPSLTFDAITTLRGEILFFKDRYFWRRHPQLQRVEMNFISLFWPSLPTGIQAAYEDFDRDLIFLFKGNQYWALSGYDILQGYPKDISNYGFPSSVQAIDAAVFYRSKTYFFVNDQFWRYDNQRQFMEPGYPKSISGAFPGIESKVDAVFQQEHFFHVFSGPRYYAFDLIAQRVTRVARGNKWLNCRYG

O=C1NC(=O)C(c2ccc(Oc3ccccc3)cc2)(N2CCN(CCOCCOCCOCCn3cc(CNS(=O)(=O)c4ccc(F)cc4)nn3)CC2)C(=O)N1
pIC50 [1]: 7.89
pIC50 [2]: 7.70
pIC50 (Collagenase 3): 7.64
pIC50 (Neutrophil collagenase): 7.72

O=C1NC(=O)C(c2ccc(Oc3ccccc3)cc2)(N2CCN(CCOCCOCCOCCOCc3cn(CC[18F])nn3)CC2)C(=O)N1
Stability (Serum): Stable
Drug uptake (Intestine): Active
Drug uptake [3]: Active
Drug uptake [4]: Active
Drug uptake (Liver [5]): Active
logD [6]: 0.78
Drug uptake (Brain): Not Active
Drug uptake (Kidney): Active
Drug uptake (Lung): Not Active
Drug uptake (Liver [7]): Active
Drug uptake (Liver [8]): Active
Drug uptake (Heart): Not Active
Drug uptake [9]: Active

CN(Cc1cn(CCOCCOCCOCCN2CCN(C3(c4ccc(Oc5ccccc5)cc4)C(=O)NC(=O)NC3=O)CC2)nn1)S(=O)(=O)c1ccc(F)cc1
pIC50 [1]: 7.92
pIC50 [2]: 8.15
pIC50 (Collagenase 3): 7.68
pIC50 (Neutrophil collagenase): 7.82

O=C1NC(=O)C(c2ccc(Oc3ccccc3)cc2)(N2CCN(CC[18F])CC2)C(=O)N1
pIC50 (Collagenase 3): 6.19
logD [6]: 2.15
pIC50 (Neutrophil collagenase): 6.86

O=C1NC(=O)C(c2ccc(Oc3ccccc3)cc2)(N2CCN(CCOCCOCCOCCOCCOCCOCCOCCOCc3cn(CCF)nn3)CC2)C(=O)N1
pIC50 [1]: 7.36
pIC50 [2]: 7.13
pIC50 (Collagenase 3): 7.03
pIC50 (Neutrophil collagenase): 6.82

O=C1NC(=O)C(c2ccc(Oc3ccccc3)cc2)(N2CCN(c3cccc(F)n3)CC2)C(=O)N1
pIC50 [1]: 6.69
pIC50 [2]: 8.05
pIC50 (Collagenase 3): 7.32
pIC50 (Neutrophil collagenase): 6.89

O=C1NC(=O)C(c2ccc(Oc3ccccc3)cc2)(N2CCN(CCOCCOCCOCCn3cc(COC(=O)c4ccc(F)cc4)nn3)CC2)C(=O)N1
pIC50 [1]: 7.66
pIC50 [2]: 7.64
pIC50 (Collagenase 3): 8.15
pIC50 (Neutrophil collagenase): 7.57

O=C1NC(=O)C(c2ccc(Oc3ccccc3)cc2)(N2CCN(CCOCCOCCOCCn3cc(CCCCOc4cccnc4F)nn3)CC2)C(=O)N1
pIC50 [1]: 7.28
pIC50 [2]: 7.22
pIC50 (Collagenase 3): 7.40
pIC50 (Neutrophil collagenase): 6.94

O=C1NC(=O)C(NCc2cn(CCOCCOCCOCCF)nn2)(c2ccc(Oc3ccccc3)cc2)C(=O)N1
pIC50 [1]: 7.19
pIC50 [2]: 7.39
pIC50 (Collagenase 3): 7.06
pIC50 (Neutrophil collagenase): 7.32

O=C1NC(=O)C(NCc2cn(CCOCCOCCOCCOc3cccnc3F)nn2)(c2ccc(Oc3ccccc3)cc2)C(=O)N1
pIC50 [1]: 7.54
pIC50 [2]: 8.00
pIC50 (Collagenase 3): 8.05
pIC50 (Neutrophil collagenase): 7.31

O=C1NC(=O)C(c2ccc(-c3ccccc3)cc2)(N2CCN(c3ccc([N+](=O)[O-])cc3)CC2)C(=O)N1
pIC50 [1]: 7.64
pIC50 [2]: 8.15
logD [6]: 2.15

O=C1NC(=O)C(c2ccc(Oc3ccccc3)cc2)(N2CCN(CCOCCOCCOCCNC(=O)c3ccc(F)cc3)CC2)C(=O)N1
pIC50 [1]: 8.30
pIC50 [2]: 8.40
pIC50 (Collagenase 3): 7.80
pIC50 (Neutrophil collagenase): 7.82

O=C1NC(=O)C(c2ccc(Oc3ccccc3)cc2)(N2CCN(CCOCCOCCOCCOCc3cn(CCF)nn3)CC2)C(=O)N1
pIC50 [1]: 7.24
pIC50 [2]: 7.57
pIC50 (Collagenase 3): 7.29
pIC50 (Neutrophil collagenase): 7.24

O=C1NC(=O)C(c2ccc(Oc3ccccc3)cc2)(N2CCN(CCOCCOCCOCCOCc3cn(CCOCCOCCOCCOc4cccnc4F)nn3)CC2)C(=O)N1
pIC50 [1]: 6.69
pIC50 [2]: 7.25
pIC50 (Collagenase 3): 6.22
pIC50 (Neutrophil collagenase): 6.97
